pIC50: −log10 of the molar value.
Experiments:
Aurora kinase A = molecular target: T1, Aurora kinase A (Homo sapiens, UniProt O14965); assay: Inhibition of Aurora kinase A assessed as phosphorylation of Lats2 substrate at […] by FRET assay
T1 sequence (O14965 whole entry): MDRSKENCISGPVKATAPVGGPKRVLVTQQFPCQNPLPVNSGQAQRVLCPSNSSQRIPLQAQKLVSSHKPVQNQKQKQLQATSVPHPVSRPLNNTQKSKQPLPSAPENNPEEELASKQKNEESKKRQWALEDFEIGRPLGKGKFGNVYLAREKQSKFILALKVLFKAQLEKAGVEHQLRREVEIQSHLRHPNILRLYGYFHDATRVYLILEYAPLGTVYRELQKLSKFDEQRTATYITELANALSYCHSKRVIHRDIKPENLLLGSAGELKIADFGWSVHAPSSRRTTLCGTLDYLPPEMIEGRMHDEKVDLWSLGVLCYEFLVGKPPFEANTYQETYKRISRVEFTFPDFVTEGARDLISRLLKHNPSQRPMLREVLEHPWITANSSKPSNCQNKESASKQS

[1] = molecular target: Cyclin-dependent kinase 1/cyclin B1 (Homo sapiens, UniProt P06493); assay: Inhibition of CDK1/Cyclin B assessed as phosphorylation of Z-lyte Peptide at […] by FRET assay; type: protein-complex assay
Summary of the method: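 Z-lyte FRET kinase assay. Kinase was at 3 nM final with a coumarin/fluorescein-labelled synthetic peptide substrate and ATP. Development-step cleavage of non-phosphorylated peptide disrupts FRET. % phosphorylation was calculated from the coumarin:fluorescein emission ratio, read at 445–520 nm. EC50s were obtained by curve fitting.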

K562 = assay: Cell cycle arrest in human K562 cells assessed as accumulation of cells at G2/M phase after 24 hrs using propidium iodide by flow cytometry; type: functional, cell-based; details: K562, 24 h, read-out: IC50
Summary of the method: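 2 × 10⁴ K562 cells were exposed to varying compound concentrations for 24 h. Cells were stained with propidium iodide (50 µg/ml) in PBS containing 1% sodium citrate and 0.1% Triton X-100, and 5000 events were collected by flow cytometry. Cycle data were modelled by the Watson method. The minimum arrest concentration was taken where the G2:M peak ratio exceeded 1.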

HCT-116 [2] = assay: Cytotoxicity against human HCT116 cells assessed as growth inhibition at 0.01 to 10 uM after 5 days by MTS assay; type: functional, cell-based; details: HCT-116, 120 h
[3] = Apparent permeability from apical to basolateral side of the human Caco2 cells after 2 hrs; type: ADME, cell-based; details: Caco-2
Summary of the method: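 Caco-2 cells, passage 25–50, were grown on transwell inserts. They were washed and pre-incubated 30 min at 37 °C in HBSS with 25 mM HEPES and 1% DMSO. Compound was added to the apical chamber and apical-to-basolateral transport was measured after 2 h at 37 °C with gentle shaking.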

[4] = Efflux ratio of permeability in human Caco2 cells; type: ADME, cell-based; details: Caco-2
Summary of the method: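 Caco-2 bidirectional transport, passage 25–50, in HBSS/25 mM HEPES/1% DMSO after a 30 min pre-incubation at 37 °C. Compound was dosed apically (A–B) or basolaterally (B–A) and incubated 2 h at 37 °C with gentle shaking.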

[5] = Hepatic blood flow in mouse liver microsomes assessed as compound remaining at 1.0 uM pre incubated for 5 mins at pH 7.4 by LC/MS/MS analysis; type: ADME, Microsome; details: read-out: QH
Summary of the method: (§1)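 Liver microsomes at 1 mg/mL protein in 50 mM potassium phosphate, pH 7.4, with 2.5 mM NADPH. Compound was used at 1.0 µM final and pre-incubated 5 min at 37 °C before NADPH started the reaction. Samples were taken at 0, 5 and 30 min, quenched in acetonitrile, and filtered. Results are expressed as %Q_h (hepatic blood flow).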

[6] = Hepatic blood flow in rat liver microsomes assessed as compound remaining at 1.0 uM pre incubated for 5 mins at pH 7.4 by LC/MS/MS analysis; type: ADME, Microsome; details: read-out: QH; summary of the method: as §1
[7] = Hepatic blood flow in human liver microsomes assessed as compound remaining at 1.0 uM pre incubated for 5 mins at pH 7.4 by LC/MS/MS analysis; type: ADME, Microsome; details: read-out: QH; summary of the method: as §1
Cytochrome P450 3A4 [8] = molecular target: T2, Cytochrome P450 3A4 (Homo sapiens, UniProt P08684); assay: Inhibition of CYP3A4 using a fluorescent probe 7-benzyloxy-4(trifluoromethyl)-coumarin; type: ADME
Cytochrome P450 3A4 [9] = molecular target: T2, Cytochrome P450 3A4; assay: Inhibition of CYP3A4 using a fluorescent probe 7-benzyloxyquinoline; type: ADME
Cytochrome P450 2C19 = Cytochrome P450 2C19 (Homo sapiens, UniProt P33261); assay: Inhibition of CYP2C19; type: ADME
Cytochrome P450 2C9 = Cytochrome P450 2C9 (Homo sapiens, UniProt P11712); assay: Inhibition of CYP2C9 using a fluorescent probe 7-methoxy-4-trifluoromethylcoumarin; type: ADME
Summary of the method: (§2)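 Fluorescent-probe CYP inhibition assay. Probes: 7-methoxy-4-trifluoromethylcoumarin for 2C9; 3-[2-(N,N-diethyl-N-methylamino)ethyl]-7-methoxy-4-methylcoumarin for 2D6.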

Cytochrome P450 2D6 = Cytochrome P450 2D6 (Homo sapiens, UniProt P10635); assay: Inhibition of CYP2D6 using a fluorescent probe 3-[2-(N,N-diethyl-N-methylamino)ethyl]-7-methoxy-4methylcoumarin; type: ADME; summary of the method: as §2
Cytochrome P450 1A2 = molecular target: T3, Cytochrome P450 1A2 (Homo sapiens, UniProt P05177); assay: Inhibition of CYP1A2; type: ADME
T3 sequence (P05177 whole entry): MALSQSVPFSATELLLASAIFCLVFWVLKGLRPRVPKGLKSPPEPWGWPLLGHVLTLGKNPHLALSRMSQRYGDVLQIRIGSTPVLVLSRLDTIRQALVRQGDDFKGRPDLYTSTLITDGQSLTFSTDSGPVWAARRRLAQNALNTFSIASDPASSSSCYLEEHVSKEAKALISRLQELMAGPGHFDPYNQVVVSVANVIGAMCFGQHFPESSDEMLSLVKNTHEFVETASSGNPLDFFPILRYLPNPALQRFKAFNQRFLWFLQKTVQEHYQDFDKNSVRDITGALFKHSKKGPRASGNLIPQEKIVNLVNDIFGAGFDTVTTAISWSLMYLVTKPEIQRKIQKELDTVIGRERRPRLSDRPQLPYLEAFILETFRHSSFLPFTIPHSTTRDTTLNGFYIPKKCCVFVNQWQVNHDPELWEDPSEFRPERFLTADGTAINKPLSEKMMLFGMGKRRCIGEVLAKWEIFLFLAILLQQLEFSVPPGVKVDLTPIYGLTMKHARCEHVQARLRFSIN

hERG (KCNH2) = hERG (KCNH2) (Homo sapiens, UniProt Q12809); assay: Inhibition of human ERG up to 10 uM by patch clamp method
HCT-116 [10] = assay: Antitumor activity against human HCT116 cells xenografted in nu/nu mouse assessed as tumor growth inhibition at 15 to 30 mg/kg, ip for 21 days relative to control; type: functional; details: dose mg/kg 15-30, route intraperitoneal
Mus musculus = assay: Toxicity in nu/nu mouse xenografted with human HCT116 cells assessed as change in body weight at 15 to 30 mg/kg, […]; type: organism-based, HCT-116; design: dose 15-30 mg/kg, route intraperitoneal; details: in vivo, ip, 504 h

Cyclin-dependent kinase 1/cyclin B1, sequence (P06493 whole entry): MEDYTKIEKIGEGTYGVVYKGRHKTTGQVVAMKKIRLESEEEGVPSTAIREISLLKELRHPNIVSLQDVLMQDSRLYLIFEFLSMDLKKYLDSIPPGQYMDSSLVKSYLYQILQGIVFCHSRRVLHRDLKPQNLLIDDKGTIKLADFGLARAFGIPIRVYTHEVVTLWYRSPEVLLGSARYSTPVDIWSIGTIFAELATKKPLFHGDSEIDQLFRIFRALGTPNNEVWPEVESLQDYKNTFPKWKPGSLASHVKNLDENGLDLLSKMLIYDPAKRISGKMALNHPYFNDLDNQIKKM
Cyclin-dependent kinase 1/cyclin B1, sequence (P14635 whole entry, further chain): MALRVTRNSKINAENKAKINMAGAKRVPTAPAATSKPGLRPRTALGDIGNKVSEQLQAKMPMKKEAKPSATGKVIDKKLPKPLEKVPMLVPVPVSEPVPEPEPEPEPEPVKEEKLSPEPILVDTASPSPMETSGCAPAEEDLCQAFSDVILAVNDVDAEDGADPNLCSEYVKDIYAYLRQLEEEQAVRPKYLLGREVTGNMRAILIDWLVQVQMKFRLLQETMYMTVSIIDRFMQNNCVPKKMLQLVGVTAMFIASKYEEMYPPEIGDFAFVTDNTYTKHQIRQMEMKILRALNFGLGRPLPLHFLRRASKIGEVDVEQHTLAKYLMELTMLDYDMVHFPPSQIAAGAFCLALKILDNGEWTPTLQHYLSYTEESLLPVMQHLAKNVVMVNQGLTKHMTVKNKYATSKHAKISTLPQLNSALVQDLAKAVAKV
T2 sequence (P08684 whole entry): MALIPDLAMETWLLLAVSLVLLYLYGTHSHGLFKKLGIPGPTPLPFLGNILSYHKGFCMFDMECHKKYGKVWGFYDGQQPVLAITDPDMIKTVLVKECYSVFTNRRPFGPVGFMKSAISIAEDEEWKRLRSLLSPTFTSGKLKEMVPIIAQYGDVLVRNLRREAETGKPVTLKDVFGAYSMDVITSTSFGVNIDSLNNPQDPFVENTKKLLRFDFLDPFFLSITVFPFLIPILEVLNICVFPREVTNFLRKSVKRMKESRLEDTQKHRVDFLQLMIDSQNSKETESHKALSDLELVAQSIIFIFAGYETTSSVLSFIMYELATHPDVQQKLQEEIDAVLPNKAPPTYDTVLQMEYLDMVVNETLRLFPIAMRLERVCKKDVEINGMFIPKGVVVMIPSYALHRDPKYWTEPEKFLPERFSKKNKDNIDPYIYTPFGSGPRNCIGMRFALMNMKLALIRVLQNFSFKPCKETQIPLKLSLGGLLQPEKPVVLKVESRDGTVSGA
hERG (KCNH2), sequence (Q12809 whole entry): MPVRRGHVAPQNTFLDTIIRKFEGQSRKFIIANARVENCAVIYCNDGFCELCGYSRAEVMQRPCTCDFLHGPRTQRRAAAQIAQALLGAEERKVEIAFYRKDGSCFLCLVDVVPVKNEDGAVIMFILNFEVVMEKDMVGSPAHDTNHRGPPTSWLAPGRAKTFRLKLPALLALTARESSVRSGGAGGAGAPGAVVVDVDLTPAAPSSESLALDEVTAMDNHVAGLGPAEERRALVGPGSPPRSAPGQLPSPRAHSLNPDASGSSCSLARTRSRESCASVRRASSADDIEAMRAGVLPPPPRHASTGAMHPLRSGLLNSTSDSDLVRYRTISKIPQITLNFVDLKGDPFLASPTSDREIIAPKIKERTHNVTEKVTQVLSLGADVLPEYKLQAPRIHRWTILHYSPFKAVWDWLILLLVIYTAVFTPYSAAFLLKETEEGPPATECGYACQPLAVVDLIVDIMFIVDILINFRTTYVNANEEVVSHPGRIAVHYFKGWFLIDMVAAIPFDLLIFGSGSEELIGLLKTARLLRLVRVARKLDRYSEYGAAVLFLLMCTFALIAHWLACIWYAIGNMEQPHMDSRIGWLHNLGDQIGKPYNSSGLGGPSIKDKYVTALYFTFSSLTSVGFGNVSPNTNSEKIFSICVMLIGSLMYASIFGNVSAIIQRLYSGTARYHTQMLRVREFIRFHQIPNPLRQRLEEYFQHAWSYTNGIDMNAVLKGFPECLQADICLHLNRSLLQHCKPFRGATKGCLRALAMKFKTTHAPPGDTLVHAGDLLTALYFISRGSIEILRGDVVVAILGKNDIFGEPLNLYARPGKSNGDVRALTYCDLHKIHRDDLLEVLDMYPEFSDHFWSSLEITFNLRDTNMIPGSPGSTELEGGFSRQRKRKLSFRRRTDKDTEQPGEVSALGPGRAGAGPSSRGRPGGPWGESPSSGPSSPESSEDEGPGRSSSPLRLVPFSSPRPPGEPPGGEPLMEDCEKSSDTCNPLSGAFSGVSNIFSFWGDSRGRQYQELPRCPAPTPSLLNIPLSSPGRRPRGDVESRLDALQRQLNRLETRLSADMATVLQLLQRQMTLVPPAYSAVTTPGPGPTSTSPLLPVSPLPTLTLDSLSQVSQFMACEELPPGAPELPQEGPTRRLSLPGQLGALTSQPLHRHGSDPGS
Cytochrome P450 2C9, sequence (P11712 whole entry): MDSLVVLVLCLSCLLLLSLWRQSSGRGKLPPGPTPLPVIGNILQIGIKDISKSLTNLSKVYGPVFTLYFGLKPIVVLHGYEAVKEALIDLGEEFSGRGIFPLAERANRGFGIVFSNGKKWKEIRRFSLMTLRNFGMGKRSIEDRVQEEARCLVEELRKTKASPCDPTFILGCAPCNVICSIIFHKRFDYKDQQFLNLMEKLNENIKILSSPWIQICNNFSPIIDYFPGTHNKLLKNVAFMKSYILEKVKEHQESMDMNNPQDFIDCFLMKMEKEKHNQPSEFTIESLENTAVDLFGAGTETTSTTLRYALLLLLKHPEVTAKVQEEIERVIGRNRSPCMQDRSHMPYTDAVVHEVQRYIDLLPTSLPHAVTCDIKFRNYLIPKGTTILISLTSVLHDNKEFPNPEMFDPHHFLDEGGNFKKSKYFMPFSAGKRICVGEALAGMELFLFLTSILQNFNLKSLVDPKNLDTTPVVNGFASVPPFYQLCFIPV
Cytochrome P450 2D6, sequence (P10635 whole entry): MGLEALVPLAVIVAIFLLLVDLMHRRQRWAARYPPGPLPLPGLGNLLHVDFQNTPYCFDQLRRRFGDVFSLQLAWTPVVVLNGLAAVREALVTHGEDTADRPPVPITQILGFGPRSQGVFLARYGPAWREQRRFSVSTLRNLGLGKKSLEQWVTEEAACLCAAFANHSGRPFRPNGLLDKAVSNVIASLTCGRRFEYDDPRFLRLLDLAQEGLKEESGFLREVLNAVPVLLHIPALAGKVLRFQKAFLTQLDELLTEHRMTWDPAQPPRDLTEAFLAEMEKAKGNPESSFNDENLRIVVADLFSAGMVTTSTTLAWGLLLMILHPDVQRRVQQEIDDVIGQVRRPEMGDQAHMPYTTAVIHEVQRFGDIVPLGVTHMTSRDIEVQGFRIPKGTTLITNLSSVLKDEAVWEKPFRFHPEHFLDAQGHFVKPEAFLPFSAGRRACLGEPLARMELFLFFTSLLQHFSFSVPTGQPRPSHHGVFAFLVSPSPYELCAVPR
Cytochrome P450 2C19, sequence (P33261 whole entry): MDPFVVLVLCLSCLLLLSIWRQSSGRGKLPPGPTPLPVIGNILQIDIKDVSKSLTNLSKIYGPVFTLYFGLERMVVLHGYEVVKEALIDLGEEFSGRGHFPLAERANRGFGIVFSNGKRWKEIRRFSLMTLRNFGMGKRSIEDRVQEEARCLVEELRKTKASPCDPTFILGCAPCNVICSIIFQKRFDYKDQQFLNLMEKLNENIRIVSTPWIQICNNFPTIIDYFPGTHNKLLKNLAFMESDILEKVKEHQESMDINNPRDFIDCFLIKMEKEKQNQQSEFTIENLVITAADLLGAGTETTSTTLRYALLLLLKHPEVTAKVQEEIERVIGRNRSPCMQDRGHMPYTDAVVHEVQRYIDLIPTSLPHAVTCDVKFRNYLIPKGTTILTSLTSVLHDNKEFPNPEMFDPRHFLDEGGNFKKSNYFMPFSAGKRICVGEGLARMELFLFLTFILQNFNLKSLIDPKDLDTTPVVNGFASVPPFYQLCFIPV

Row | Structure (SMILES) | pIC50 (Aurora kinase A) | pIC50 [1] | Minimum G2/M arrest concentration (K562) | pIC50 (HCT-116 [2]) | also measured
1 | CS(=O)(=O)N(CCO)c1ccc(Nc2ncc3cnn(C4CCCCCC4)c3n2)cc1 | 7.89 | 8.30 | 30 nM | 7.11 | 
2 | CS(=O)(=O)N(CCN1CCOCC1)c1ccc(Nc2ncc3cnn(C4CCCCCC4)c3n2)cc1 | 7.85 | 7.64 | 100 nM | 6.80 | Papp A→B at 2 h [3]: 26.5 ×10⁻⁶ cm/s; efflux ratio [4]: 1.1; hepatic extraction ratio at 5 min, 1 µM [5]: 0.96; hepatic extraction ratio at 5 min, 1 µM [6]: 0.94; hepatic extraction ratio at 5 min, 1 µM [7]: 0.95; pIC50 (Cytochrome P450 3A4 [8]): 7.40; pIC50 (Cytochrome P450 3A4 [9]): 7.40; pIC50 (Cytochrome P450 2C19): 7.52; pIC50 (Cytochrome P450 2C9): 9.00; pIC50 (Cytochrome P450 2D6): < 5.00; pIC50 (Cytochrome P450 1A2): < 5.00; inhibition at up to 10 uM (hERG (KCNH2)): 40%; growth inhibition (GI) (HCT-116 [10]): 50%; Activity (Mus musculus): Non-toxic
3 | CS(=O)(=O)N(CCCN1CCOCC1)c1ccc(Nc2ncc3cnn(C4CCCCCC4)c3n2)cc1 |  | 8.30 | 100 nM | 6.77 | 
4 | CS(=O)(=O)N(CCCO)c1ccc(Nc2ncc3cnn(C4CCCCCC4)c3n2)cc1 | 8.22 | 8.22 | 100 nM | 7.11 | 
5 | CC(C)N(c1ccc(Nc2ncc3cnn(C4CCCCCC4)c3n2)cc1)S(C)(=O)=O | 8.30 | 7.05 | 300 nM | 6.62 | 
6 | CS(=O)(=O)N(CCN)c1ccc(Nc2ncc3cnn(C4CCCCCC4)c3n2)cc1 | 7.70 | 8.30 | 100 nM | 7.22 | 
7 | CS(=O)(=O)N(Cc1ccncc1)c1ccc(Nc2ncc3cnn(C4CCCCCC4)c3n2)cc1 | 7.52 | 7.64 | 300 nM | 6.60 | 
8 | CS(=O)(=O)N(CCCN1CCCCC1)c1ccc(Nc2ncc3cnn(C4CCCCCC4)c3n2)cc1 | 8.05 | 8.22 | 100 nM | 7.04 | 
9 | CS(=O)(=O)Nc1ccc(Nc2ncc3cnn(C4CCCCCC4)c3n2)cn1 |  | 8.15 | 300 nM | 6.68 | Papp A→B at 2 h [3]: 20.1 ×10⁻⁶ cm/s; efflux ratio [4]: 1.5; hepatic extraction ratio at 5 min, 1 µM [5]: 0.33; hepatic extraction ratio at 5 min, 1 µM [6]: 0.3; hepatic extraction ratio at 5 min, 1 µM [7]: 0.39; pIC50 (Cytochrome P450 3A4 [8]): < 5.00; pIC50 (Cytochrome P450 3A4 [9]): < 5.00; pIC50 (Cytochrome P450 2C19): < 5.00; pIC50 (Cytochrome P450 2C9): < 5.00; pIC50 (Cytochrome P450 2D6): < 5.00; pIC50 (Cytochrome P450 1A2): < 5.00; inhibition at up to 10 uM (hERG (KCNH2)): 6.5%
10 | CS(=O)(=O)N(CCN1CCOCC1)c1ccc(Nc2ncc3cnn(C4CCCCCC4)c3n2)cn1 | 6.82 | 7.51 | 2000 nM | 6.30 | 
11 | CS(=O)(=O)N(CCN1CCCC1)c1ccc(Nc2ncc3cnn(C4CCCCCC4)c3n2)cn1 | 6.46 | 8.00 | 1000 nM | 6.90 | 
12 | CN(C)CCN(c1ccc(Nc2ncc3cnn(C4CCCCCC4)c3n2)cn1)S(C)(=O)=O | 6.59 | 8.00 | 300 nM | 6.66 | 
13 | CS(=O)(=O)N(CCO)c1ccc(Nc2ncc3cnn(C4CCCCCC4)c3n2)cn1 | 6.96 | 8.40 | 300 nM | 6.84 | 
14 | CS(=O)(=O)N(CCN)c1ccc(Nc2ncc3cnn(C4CCCCCC4)c3n2)cn1 |  | 8.52 | 300 nM | 6.92 | 
15 | CS(=O)(=O)N(Cc1ccncc1)c1ccc(Nc2ncc3cnn(C4CCCCCC4)c3n2)cn1 | 7.02 | 7.89 | 300 nM | 6.49 | 
16 | CS(=O)(=O)N(c1ccc(Nc2ncc3cnn(C4CCCCCC4)c3n2)nc1)S(C)(=O)=O | < 5.00 | < 5.00 | > 3000 nM |  | 

From ChEMBL document CHEMBL1821661, “Design, synthesis, and biological evaluation of pyrazolopyrimidine-sulfonamides as potent multiple-mitotic kinase (MMK) inhibitors (part I)” (Bioorg Med Chem Lett, 2011)
